The entries come from a sample that favours hits as a whole.
Redox H2O2 prof: compounds producing H2O2 with reducing agent – biochemical, NIH compound library profiling, artefact control for MLSCN library redox annotation, primary screen | AID 878, 2007 | DTT-dependent redox cycling H2O2, phenol red/HRP absorbance; 100% = 100 µM peroxide control, 0% = buffer | activation, % at 10 µM | 0.03% of 200,000 active;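 active = activation of at least 50% relative to the plate's high and low controls in the primary single-dose screen; inactive = activation below 50%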;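 note: compound incubated with DTT at 0.8 mM final as the reducing agent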
L major viab: Leishmania major promastigote growth inhibition, primary screen | inhibition, % at 10 µM | 9% of 200,000 active | Leishmania major promastigotes, resazurin fluorescence viability;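 note: promastigotes grown with compound for 44 hours at 28 °C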
PfGluPho inh: PfG6PD enzyme inhibitors, primary screen, biochemical, fluorescence intensity, uHTS. 0.78% of 350,000 active. glucose-6-phosphate dehydrogenase-6-phosphogluconolactonase (Plasmodium falciparum 3D7). PfGluPho enzyme, NADPH resazurin-diaphorase fluorescence. inhibition, % at 20 µM;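 active = inhibition reaching at least a set limit at 20 µM in the primary screen, cut at about 59% in these data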;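 note: 0% = DMSO wells with substrate and 100% = DMSO wells lacking glucose-6-phosphate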
Diaph act CS: compounds boosting diaphorase resazurin reduction – biochemical, uHTS, resorufin fluorescence, counter-screen for diaphorase-coupled primary assays, primary screen; 0.005% of 190,000 active; activation factor at 20 µM; Diaphorase/resazurin coupled assay, 16 min; stronger effect = higher value; 1 = vehicle wells, 0 = NADH-free wells; AID 1229, 2008;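 active = diaphorase activity raised at least twofold by the compound at 20 µM; inactive = activation factor below 2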
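Assay system: Purified diaphorase enzyme from Clostridium kluyveri | Amount: Enzyme 0.07 U/mL final | Dosing: Compound 20 µM once, DMSO 1% | Timing: 16 min reaction at room temperature | Detection: Fluorescence, excitation 544 nm and emission 590 nm | Evaluation: Higher resorufin formation from activation or reduction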
Diaph inh CS: diaphorase inhibitors and chemical oxidizers, primary screen, counter-screen for diaphorase-coupled primary assays, biochemical, uHTS, resorufin fluorescence; inhibition, % at 20 µM; AID 1217, 2008; diaphorase resazurin-to-resorufin fluorescence, NADH, 16 min; bacterial (C. kluyveri) enzyme, not human; 0.69% of 190,000 active;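 active = primary screen inhibition at 20 µM above a set limit, cut at about 50% in these data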;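 note: plate controls were DMSO with full reaction for no effect and wells lacking NADH for full effect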
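Detection: fluorescence of resorufin formed from resazurin, Ex 544/Em 590 nm; test system: Clostridium kluyveri diaphorase enzyme; amount: 0.14 U/mL diaphorase, enzyme working solution; times: 16-min room-temperature incubation before reading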
G6PDH CS: L. mesenteroides G6PDH inhibitors, counter-screen for G6PDH-coupled screening assays, biochemical, Leuconostoc mesenteroides enzyme | AID 1020, 2008 | inhibition, % at 5 µM | Purified L. mesenteroides G6PDH, diaphorase/resazurin coupled fluorescence, 45 min | 0.12% of 200,000 active | glucose-6-phosphate dehydrogenase [Leuconostoc mesenteroides]
PfG6PD confirm: PfG6PD inhibitors, hit retest, confirmation, biochemical, fluorescence intensity, single concentration | shares compounds with PfGluPho inh | recombinant PfGluPho, NADPH-diaphorase-resazurin fluorescence | inhibition, % at 20 µM | 34% of 2,400 active | AID 504753, 2011;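 active = inhibition of at least 50% at 20 µM in any single replicate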;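 note: 0% = DMSO with substrate and 100% = DMSO lacking glucose-6-phosphate substrate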
Diaphorase 10uM: diaphorase inhibitors and chemical oxidizers, confirmation, counter-screen for P. falciparum G6PD inhibitor project, biochemical, fluorescence intensity, 10 µM NADPH. shares compounds with PfGluPho inh. diaphorase-coupled resazurin reduction, NADPH 10 uM. inhibition, % at 20 µM. 39% of 820 active. AID 504862, 2011;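 active = average inhibition reaching 50% or more with the compound at 20 µM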;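 note: resorufin red fluorescence formed as diaphorase reduces resazurin using NADPH; 0% = DMSO with enzyme and 100% = DMSO without enzyme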
Diaphorase 30uM: diaphorase inhibitors and chemical oxidizers, confirmation, counter-screen for P. falciparum G6PD inhibitor project, biochemical, fluorescence intensity, 30 µM NADPH | shares compounds with PfGluPho inh | 29% of 820 active | inhibition, % at 20 µM | AID 504863, 2011 | Diaphorase/resazurin coupled assay, resorufin fluorescence;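 active = inhibition averaging 50% or more, tested at 20 µM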;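 note: 0% = DMSO with enzyme and 100% = DMSO wells lacking diaphorase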
* hit, by the source's call; · = no result given. Cut-off read from the data, not from the text of the source, unless noted: active = inhibition above about 50%; inactive = the rest.

SMILES	Redox H2O2 prof	L major viab	PfGluPho inh	Diaph act CS	Diaph inh CS	G6PDH CS	PfG6PD confirm	others
COc1cccc2sc3ccc(C#CC4(O)CCCCC4)cc3c(=O)c12	·	·	68*	·	·	·	30
Cc1nc(SCC(=O)c2ccc(F)cc2)n[nH]1	-2	-8	63*	0.9	10	16	-15
[O-]/[N+](=C/c1cccnc1)c1ccc(Br)cc1	-3	-8	105*	0.9	14	4	78*	Diaphorase 10uM=68*;Diaphorase 30uM=33
CCC1CCc2c(sc(NC(=O)c3cnccn3)c2C(N)=O)C1 (stereo not given)	·	·	69*	·	·	·	33
O=C(Cc1ccccc1)N1CCN(c2ccccc2F)CC1	·	·	-1	·	·	·	·
Cc1nnc(N/N=C\c2ccc(-c3ccccc3[N+](=O)[O-])o2)n1N	0	58*	82*	0.5	48	24	38
O=C(Nc1nnc(S(=O)(=O)N2CCOCC2)s1)c1ccc(Cl)cc1	·	·	104*	·	·	·	72*	Diaphorase 10uM=72*;Diaphorase 30uM=54*
O=C(Nc1sc2c(c1C(=O)O)CCC2)c1ccccc1	0	-2	62*	0.8	19	3	34
COC(=O)CCC(=O)OC1(C)C(=O)C2=CN(CCCOC(C)C)C(c3ccc(OC)cc3)=CC2=C(Br)C1=O (stereo not given)	·	·	82*	·	·	·	38
NC(=O)CN1C(=O)/C(=c2\sc3nc(=O)c(Cc4ccccc4)nn3c2=O)c2ccccc21	·	·	63*	·	·	·	-8
COc1ccc(CNC(=O)CCCn2nc(C)c3c(C)n(-c4ccc(C)cc4)nc3c2=O)cc1	·	·	-11	·	·	·	·
COc1ccccc1C(=O)N/C(=C/c1ccc(Br)cc1)C(=O)NCC(=O)O	2	-6	-16	0.8	16	8	·
C/C(=N\Nc1ccc([N+](=O)[O-])cc1)c1cccc(N)c1	-7	61*	111*	0.9	14	10	41
C/C(=N\NC(=O)c1c[nH]c2ccccc12)c1ccc2c(c1)OCO2	-2	14	6	0.9	5	-7	·
O=C(NCCCN1CCCC1=O)c1cccc(S(=O)(=O)N2CCCCC2)c1	·	·	2	·	·	·	·
COc1cc(/C=C2\SC(c3ccccc3)=NC2=O)cc(Cl)c1O	-3	31	61*	0.4	64*	17	46
Cc1ccc(S[C@@H](CCN2CC[C@H](C(C)(C)C)CCC2=O)c2ccccc2)cc1	·	·	20	·	·	·	·
CCSC1=NCCN1S(=O)(=O)c1ccccc1	0	8	18	0.9	9	13	·
COc1cccc(C2(c3cccc(OC)c3)CC2C(=O)Nc2ccccc2Cl)c1 (stereo not given)	0	11	88*	0.8	20	-17	37
O=C(CN1CCN(c2ccc(O)cc2)CC1)N1CCc2ccccc21	·	·	63*	·	·	·	20
Cc1ccccc1C(=O)Nc1ccccc1C(=O)N1CCC(C)CC1	·	·	-3	·	·	·	·
COc1cc(NCCCn2cnc(C(=O)Nc3ccc(C)c(C)c3)n2)cc(OC)c1OC	·	·	73*	·	·	·	61*	Diaphorase 10uM=-17;Diaphorase 30uM=-16
Cn1c2nc(=O)n(-c3ccccc3)c(=O)c-2nc2c1CCCC2	·	·	81*	·	·	·	49
CCCCN(CCCC)C(=O)c1sc2nc(N3CCOCC3)c3c(c2c1N)CCCC3	·	·	71*	·	·	·	-6
CC(C)c1nc2sc3c(=O)n(N)cnc3c2c2c1COC(C)(C)C2	0	1	60*	0.5	49	4	15
SMILES	Redox H2O2 prof	L major viab	PfGluPho inh	Diaph act CS	Diaph inh CS	G6PDH CS	PfG6PD confirm	others
N=c1n(CCN2CCOCC2)c2ccccc2n1CC(=O)c1cccc([N+](=O)[O-])c1	·	·	75*	·	·	·	-6
NCCNC(=O)c1c(NC(=O)c2ccccc2)sc2c1CCCC2	·	·	15	·	·	·	·
Cc1nc(N/N=C/c2ccccn2)sc1C	-1	3	22	0.9	6	-1	·
COc1cc(NS(=O)(=O)c2cc3[nH]c(=O)c(=O)[nH]c3cc2C)cc(OC)c1OC	·	·	63*	·	·	·	0
O=C(CCCSCCCC(=O)NN=Cc1ccccc1)NN=Cc1ccccc1	·	·	59*	·	·	·	19
CC(C)Cn1c(=O)[nH]c(=O)c2c(C(F)(F)F)cc(-c3ccccc3)nc21	·	·	11	·	·	·	·
Cc1ccccc1NC(=S)Nn1cnnc1	·	·	35	·	·	·	·
Clc1ccc(-c2nc3ccc(Br)cn3c2Cc2ccccc2)cc1	·	·	88*	·	·	·	-4
CCOC(=O)c1sc(=S)n(C)c1NC(=O)c1ccc(F)cc1	0	-6	72*	1	0	19	41
Cc1cc2nc(NC3=NCN(CCN4CCOCC4)CN3)nc(C)c2cc1C	·	·	·	1.2	-20	5	·
CN(C)c1nc(N)nc(CSc2nnnn2-c2ccccc2)n1	0	-3	-2	0.9	5	1	·
Cc1ccc(S(=O)(=O)/N=C2\C=C(Nc3cccc(C(=O)O)c3)C(=O)c3ccccc32)cc1	·	·	67*	·	·	·	69*	Diaphorase 10uM=89*;Diaphorase 30uM=86*
CCc1nc(Nc2cccc(O)c2)c2oc3ccccc3c2n1	·	·	73*	·	·	·	12
CC(=O)N(C1=C(Cl)C(=O)c2ccccc2C1=O)C1CCCCC1	·	·	116*	·	·	·	113*	Diaphorase 10uM=98*;Diaphorase 30uM=95*
CC1Cc2ccccc2N1S(=O)(=O)c1cccc(C(=O)NCCCO)c1 (stereo not given)	2	6	-9	1	3	7	·
COC(CNC(=O)CCc1c(C)nc2c(-c3ccccc3)c(C)nn2c1C)OC	·	·	-3	·	·	·	·
CCOc1cccc(CNc2ccc(O)cc2)c1OCc1ccc(Cl)cc1Cl	-1	100*	69*	0.7	30	5	26
COc1cccc(/C=C/C(=O)Nc2ccccc2N2CCOCC2)c1	0	11	18	0.8	17	8	·
Oc1c(CN2CCOCC2)cc(CN2CCOCC2)c(O)c1O	·	·	82*	·	·	·	64*	Diaphorase 10uM=52*;Diaphorase 30uM=55*
Cc1cc(CN(C)C(=O)C2CCC(=O)N(CCc3cccc(F)c3)C2)on1 (stereo not given)	·	·	-4	·	·	·	·
CC(C)(C)N(Cc1ccccc1)C(=O)COC(=O)CN1C(=O)NC2(CCCC2)C1=O	·	·	-10	·	·	·	·
